Assays:
Spleen [1] = assay: Biodistribution in ddY mouse spleen at 1 uCi/100 uL, iv after 2 mins by gamma counting; format: ADME, organism-based; details: in vivo
Spleen [2] = assay: Biodistribution in ddY mouse spleen at 1 uCi/100 uL, iv after 60 mins by gamma counting; format: ADME, organism-based; details: in vivo, 1 h
Thyroid gland [3] = assay: Biodistribution in ddY mouse thyroid at 1 uCi/100 uL, iv after 30 mins by gamma counting; format: ADME, organism-based; details: in vivo, 0.5 h
Blood [4] = assay: Biodistribution in ddY mouse blood at 1 uCi/100 uL, iv after 120 mins by gamma counting; format: ADME, organism-based; details: in vivo, 2 h
Summary of the method: (§1)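 Normal female ddY mice (5 weeks, about 20 g; n = 4 per group) received radiotracer iv. Organs were removed and weighed at 2–120 min and counted in a γ-counter. Percent dose per gram of wet tissue was calculated against diluted aliquots of the injected material and reported as mean ± SD.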

Blood [5] = assay: Biodistribution in ddY mouse blood at 1 uCi/100 uL, iv after 60 mins by gamma counting; format: ADME, organism-based; details: in vivo, 1 h; summary of the method: as §1
Brain [6] = assay: Biodistribution in ddY mouse brain at 1 uCi/100 uL, iv after 120 mins by gamma counting; format: ADME, organism-based; details: in vivo, 2 h; summary of the method: as §1
Thyroid gland [7] = assay: Biodistribution in ddY mouse thyroid at 1 uCi/100 uL, iv after 60 mins by gamma counting; format: ADME, organism-based; details: in vivo, 1 h
Heart [8] = assay: Biodistribution in ddY mouse heart at 1 uCi/100 uL, iv after 60 mins by gamma counting; format: ADME, organism-based; details: in vivo, 1 h; summary of the method: as §1
Liver [9] = assay: Biodistribution in ddY mouse liver at 1 uCi/100 uL, iv after 60 mins by gamma counting; format: ADME, organism-based; details: in vivo, 1 h
Stomach [10] = assay: Biodistribution in ddY mouse stomach at 1 uCi/100 uL, iv after 120 mins by gamma counting; format: ADME, organism-based; details: in vivo, 2 h
Kidney [11] = assay: Biodistribution in ddY mouse kidney at 1 uCi/100 uL, iv after 60 mins by gamma counting; format: ADME, organism-based; details: in vivo, 1 h
Stomach [12] = assay: Biodistribution in ddY mouse stomach at 1 uCi/100 uL, iv after 60 mins by gamma counting; format: ADME, organism-based; details: in vivo, 1 h
Spleen [13] = assay: Biodistribution in ddY mouse spleen at 1 uCi/100 uL, iv after 30 mins by gamma counting; format: ADME, organism-based; details: in vivo, 0.5 h
Heart [14] = assay: Biodistribution in ddY mouse heart at 1 uCi/100 uL, iv after 15 mins by gamma counting; format: ADME, organism-based; details: in vivo, 0.25 h; summary of the method: as §1
Intestine [15] = assay: Biodistribution in ddY mouse intestine at 1 uCi/100 uL, iv after 2 mins by gamma counting; format: ADME, organism-based; details: in vivo; summary of the method: as §1
Thyroid gland [16] = assay: Biodistribution in ddY mouse thyroid at 1 uCi/100 uL, iv after 15 mins by gamma counting; format: ADME, organism-based; details: in vivo, 0.25 h
Thyroid gland [17] = assay: Biodistribution in ddY mouse thyroid at 1 uCi/100 uL, iv after 2 mins by gamma counting; format: ADME, organism-based; details: in vivo
Lung [18] = assay: Biodistribution in ddY mouse lung at 1 uCi/100 uL, iv after 15 mins by gamma counting; format: ADME, organism-based; details: in vivo, 0.25 h
Heart [19] = assay: Biodistribution in ddY mouse heart at 1 uCi/100 uL, iv after 120 mins by gamma counting; format: ADME, organism-based; details: in vivo, 2 h; summary of the method: as §1
Intestine [20] = assay: Biodistribution in ddY mouse intestine at 1 uCi/100 uL, iv after 15 mins by gamma counting; format: ADME, organism-based; details: in vivo, 0.25 h; summary of the method: as §1
Spleen [21] = assay: Biodistribution in ddY mouse spleen at 1 uCi/100 uL, iv after 15 mins by gamma counting; format: ADME, organism-based; details: in vivo, 0.25 h
Thyroid gland [22] = assay: Biodistribution in ddY mouse thyroid at 1 uCi/100 uL, iv after 120 mins by gamma counting; format: ADME, organism-based; details: in vivo, 2 h
Brain [23] = assay: Ratio of drug uptake in ddY mouse brain at 1 uCi/100 uL, iv after 2 mins to drug uptake in ddY mouse brain at 1 uCi/100 uL, iv after 60 mins; format: ADME, organism-based; details: in vivo
Summary of the method: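 Normal female ddY mice (5 weeks) received the radiotracer iv, and brain uptake (% ID/g, n = 4) was measured by gamma counting at 2 and 60 min. The index is brain uptake at 2 min divided by brain uptake at 60 min.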

Intestine [24] = assay: Biodistribution in ddY mouse intestine at 1 uCi/100 uL, iv after 60 mins by gamma counting; format: ADME, organism-based; details: in vivo, 1 h; summary of the method: as §1
Brain [25] = assay: Biodistribution in ddY mouse brain at 1 uCi/100 uL, iv after 60 mins by gamma counting; format: ADME, organism-based; details: in vivo, 1 h; summary of the method: as §1
Intestine [26] = assay: Biodistribution in ddY mouse intestine at 1 uCi/100 uL, iv after 120 mins by gamma counting; format: ADME, organism-based; details: in vivo, 2 h; summary of the method: as §1
Stomach [27] = assay: Biodistribution in ddY mouse stomach at 1 uCi/100 uL, iv after 15 mins by gamma counting; format: ADME, organism-based; details: in vivo, 0.25 h
Blood [28] = assay: Biodistribution in ddY mouse blood at 1 uCi/100 uL, iv after 2 mins by gamma counting; format: ADME, organism-based; details: in vivo; summary of the method: as §1
Liver [29] = assay: Biodistribution in ddY mouse liver at 1 uCi/100 uL, iv after 120 mins by gamma counting; format: ADME, organism-based; details: in vivo, 2 h
Lung [30] = assay: Biodistribution in ddY mouse lung at 1 uCi/100 uL, iv after 30 mins by gamma counting; format: ADME, organism-based; details: in vivo, 0.5 h
Brain [31] = assay: Biodistribution in ddY mouse brain at 1 uCi/100 uL, iv after 2 mins by gamma counting; format: ADME, organism-based; details: in vivo; summary of the method: as §1
Heart [32] = assay: Biodistribution in ddY mouse heart at 1 uCi/100 uL, iv after 30 mins by gamma counting; format: ADME, organism-based; details: in vivo, 0.5 h; summary of the method: as §1
Stomach [33] = assay: Biodistribution in ddY mouse stomach at 1 uCi/100 uL, iv after 30 mins by gamma counting; format: ADME, organism-based; details: in vivo, 0.5 h
Stomach [34] = assay: Biodistribution in ddY mouse stomach at 1 uCi/100 uL, iv after 2 mins by gamma counting; format: ADME, organism-based; details: in vivo
Heart [35] = assay: Biodistribution in ddY mouse heart at 1 uCi/100 uL, iv after 2 mins by gamma counting; format: ADME, organism-based; details: in vivo; summary of the method: as §1
Kidney [36] = assay: Biodistribution in ddY mouse kidney at 1 uCi/100 uL, iv after 30 mins by gamma counting; format: ADME, organism-based; details: in vivo, 0.5 h
Lung [37] = assay: Biodistribution in ddY mouse lung at 1 uCi/100 uL, iv after 120 mins by gamma counting; format: ADME, organism-based; details: in vivo, 2 h
Kidney [38] = assay: Biodistribution in ddY mouse kidney at 1 uCi/100 uL, iv after 2 mins by gamma counting; format: ADME, organism-based; details: in vivo; summary of the method: as §1
Lung [39] = assay: Biodistribution in ddY mouse lung at 1 uCi/100 uL, iv after 60 mins by gamma counting; format: ADME, organism-based; details: in vivo, 1 h
Kidney [40] = assay: Biodistribution in ddY mouse kidney at 1 uCi/100 uL, iv after 15 mins by gamma counting; format: ADME, organism-based; details: in vivo, 0.25 h; summary of the method: as §1
Kidney [41] = assay: Biodistribution in ddY mouse kidney at 1 uCi/100 uL, iv after 120 mins by gamma counting; format: ADME, organism-based; details: in vivo, 2 h; summary of the method: as §1
Lung [42] = assay: Biodistribution in ddY mouse lung at 1 uCi/100 uL, iv after 2 mins by gamma counting; format: ADME, organism-based; details: in vivo
Brain [43] = assay: Biodistribution in ddY mouse brain at 1 uCi/100 uL, iv after 15 mins by gamma counting; format: ADME, organism-based; details: in vivo, 0.25 h; summary of the method: as §1
Liver [44] = assay: Biodistribution in ddY mouse liver at 1 uCi/100 uL, iv after 15 mins by gamma counting; format: ADME, organism-based; details: in vivo, 0.25 h
Intestine [45] = assay: Biodistribution in ddY mouse intestine at 1 uCi/100 uL, iv after 30 mins by gamma counting; format: ADME, organism-based; details: in vivo, 0.5 h; summary of the method: as §1
Liver [46] = assay: Biodistribution in ddY mouse liver at 1 uCi/100 uL, iv after 30 mins by gamma counting; format: ADME, organism-based; details: in vivo, 0.5 h
Spleen [47] = assay: Biodistribution in ddY mouse spleen at 1 uCi/100 uL, iv after 120 mins by gamma counting; format: ADME, organism-based; details: in vivo, 2 h
Blood [48] = assay: Biodistribution in ddY mouse blood at 1 uCi/100 uL, iv after 30 mins by gamma counting; format: ADME, organism-based; details: in vivo, 0.5 h; summary of the method: as §1
[49] = Partition coefficient, log D of the compound; format: physicochemical; details: octanol/water
Summary of the method: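 Radiotracer partitioned between n-octanol and PBS: vortexed 3 min at room temperature, centrifuged 5 min at 3000 rpm. Weighed samples of the octanol (100 μL) and buffer (500 μL) layers were counted. log D is the log of the ratio of counts per gram, octanol versus PBS.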

Liver [50] = assay: Biodistribution in ddY mouse liver at 1 uCi/100 uL, iv after 2 mins by gamma counting; format: ADME, organism-based; details: in vivo
Blood [51] = assay: Biodistribution in ddY mouse blood at 1 uCi/100 uL, iv after 15 mins by gamma counting; format: ADME, organism-based; details: in vivo, 0.25 h; summary of the method: as §1
Brain [52] = assay: Biodistribution in ddY mouse brain at 1 uCi/100 uL, iv after 30 mins by gamma counting; format: ADME, organism-based; details: in vivo, 0.5 h; summary of the method: as §1

Nc1ccc(/C=C/C(=O)/C=C/c2ccc([125I])cc2)cc1
Drug uptake (Spleen [1]): 2.8 % ID/g
Drug uptake (Spleen [2]): 0.8 % ID/g
Drug uptake (Thyroid gland [3]): 11.49 % ID/g
Drug uptake (Blood [4]): 2.52 % ID/g
Drug uptake (Blood [5]): 1.72 % ID/g
Drug uptake (Brain [6]): 0.4 % ID/g
Drug uptake (Thyroid gland [7]): 14.14 % ID/g
Drug uptake (Heart [8]): 0.83 % ID/g
Drug uptake (Liver [9]): 16.43 % ID/g
Drug uptake (Stomach [10]): 3.07 % ID/organ
Drug uptake (Kidney [11]): 9 % ID/g
Drug uptake (Stomach [12]): 2.12 % ID/organ
Drug uptake (Spleen [13]): 1.79 % ID/g
Drug uptake (Heart [14]): 3.45 % ID/g
Drug uptake (Intestine [15]): 2.27 % ID/g
Drug uptake (Thyroid gland [16]): 8.39 % ID/g
Drug uptake (Thyroid gland [17]): 8.64 % ID/g
Drug uptake (Lung [18]): 6.06 % ID/g
Drug uptake (Heart [19]): 1.11 % ID/g
Drug uptake (Intestine [20]): 6.9 % ID/g
Drug uptake (Spleen [21]): 2.02 % ID/g
Drug uptake (Thyroid gland [22]): 21.98 % ID/g
Ratio (Brain [23]): 8.44
Drug uptake (Intestine [24]): 25.97 % ID/g
Drug uptake (Brain [25]): 0.54 % ID/g
Drug uptake (Intestine [26]): 25.7 % ID/g
Drug uptake (Stomach [27]): 3.1 % ID/organ
Drug uptake (Blood [28]): 3.89 % ID/g
Drug uptake (Liver [29]): 17.57 % ID/g
Drug uptake (Lung [30]): 4.81 % ID/g
Drug uptake (Brain [31]): 4.56 % ID/g
Drug uptake (Heart [32]): 2.01 % ID/g
Drug uptake (Stomach [33]): 3.12 % ID/organ
Drug uptake (Stomach [34]): 1.37 % ID/organ
Drug uptake (Heart [35]): 7.06 % ID/g
Drug uptake (Kidney [36]): 16.31 % ID/g
Drug uptake (Lung [37]): 2.82 % ID/g
Drug uptake (Kidney [38]): 11.2 % ID/g
Drug uptake (Lung [39]): 2.43 % ID/g
Drug uptake (Kidney [40]): 22.81 % ID/g
Drug uptake (Kidney [41]): 9.52 % ID/g
Drug uptake (Lung [42]): 9.25 % ID/g
Drug uptake (Brain [43]): 2.37 % ID/g
Drug uptake (Liver [44]): 29.08 % ID/g
Drug uptake (Intestine [45]): 10.85 % ID/g
Drug uptake (Liver [46]): 24.17 % ID/g
Drug uptake (Spleen [47]): 1.13 % ID/g
Drug uptake (Blood [48]): 4.12 % ID/g
logD [49]: 3.26
Drug uptake (Liver [50]): 16.98 % ID/g
Drug uptake (Blood [51]): 4.93 % ID/g
Drug uptake (Brain [52]): 1.36 % ID/g

— ChEMBL document CHEMBL1765020, “Synthesis and structure-affinity relationships of novel dibenzylideneacetone derivatives as probes for β-amyloid plaques” (J Med Chem, 2011)
